We go through six compounds from ChEMBL document CHEMBL1123789, “Synthesis of beta-carboline-benzodiazepine hybrid molecules: use of the known structural requirements for benzodiazepine and beta-carboline binding in designing a novel, high-affinity ligand for the benzodiazepine receptor” (J Med Chem, 1987).

Broadly, the IC50 is the point on the concentration scale where inhibition reaches its midpoint.

Experiment [1] deals with GABA-A receptor; anion channel. As to the kind of experiment: Displacement of [3H]flunitrazepam from GABA-A benzodiazepine receptor of rat cerebral cortex membrane. Type of experiment: tissue-based. The procedure, abridged: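 Rat cerebral cortex homogenised in ice-cold 50 mM Tris-HCl pH 7.4, washed by centrifugation, frozen at -20 °C ≥24 h. Filtration on glass fibre, scintillation counting, duplicates; IC50 by Hofstee analysis.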
Background: In a radioligand displacement assay an active substance lowers the binding of a labelled ligand.

The target of experiment [2] is GABA-A receptor; anion channel. As to the kind of experiment: Displacement of [3H]beta-CCE from GABA-A benzodiazepine receptor of rat cerebral cortex membranes. Type of experiment: cell membranes, Membrane. The procedure, abridged:
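Rat cerebral cortex membranes, washed in 50 mM Tris-HCl pH 7.4, stored at −20 °C for at least 24 h. 60 µg protein incubated 60 min at 0 °C with 0.4 nM [3H]-β-CCE (final) and test compound from 5×10^-10 to 10^-5 M. Nonspecific binding was defined with 1 µM unlabeled β-CCE. Bound ligand collected by GF/B filtration and counted by scintillation. Duplicates; IC50 from Hofstee analysis.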

In experiment [3] the target is T1, GABA-A receptor; anion channel (Mus musculus) (UniProt Q8BHJ7+P26048+Q8QZW7+P50571+Q9R0Y8+P22723+A2AMW3+P62812+Q9JLF1+P26049+P22933+Q9D6F4+P63080+P27681+P16305). As to the kind of experiment: In vivo displacement of [3H]flunitrazepam to GABA-A benzodiazepine receptor of mouse cerebellum at 10 mg/kg, 10 min. Type of experiment: organism-based. Further details: dose 10 mg/kg. The procedure, abridged:
(§1)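 Male Swiss mice received [3H]flunitrazepam 200 µCi/kg iv via tail vein. Test compound, 10 mg/kg suspended in Tween 80, was given 10 min later and 10 min before decapitation. Cerebellum, cortex and hippocampus were homogenized in cold 50 mM Tris-HCl pH 7.4. Crude homogenate (12 mg wet tissue) was filtered on GF/B and counted, as pCi/mg wet tissue.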

The target in experiment [4] is T1, GABA-A receptor; anion channel (Mus musculus). As to the kind of experiment: In vivo total binding of [3H]flunitrazepam (200uCi/kg, 20 min) to GABA-A benzodiazepine receptor of mouse hippocampus. Type of experiment: organism-based. The procedure, abridged: (§2)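 Male Swiss mice received [3H]flunitrazepam 200 µCi/kg in saline via tail vein, 20 min before decapitation. Cerebellum, cortex and hippocampus were dissected on ice and homogenized in ice-cold 50 mM Tris-HCl pH 7.4. Two 600-µL aliquots (12 mg wet tissue) were filtered on GF/B, washed twice and counted. Results given as pCi/mg wet tissue.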

The target is the same in experiment [5]. As to the kind of experiment: In vivo binding of [3H]flunitrazepam to GABA-A benzodiazepine receptor of mouse cerebellum after maximal Diazepam (10mg/kg, 40 min). Type of experiment: organism-based. In a few lines:
(§3)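 Nonspecific in vivo binding. Diazepam 10 mg/kg was given to male Swiss mice 40 min before iv [3H]flunitrazepam (200 µCi/kg) and 60 min before decapitation. Cerebellum, cortex and hippocampus were homogenized in cold 50 mM Tris-HCl pH 7.4. Crude homogenate (12 mg wet tissue) was filtered on GF/B and counted, as pCi/mg wet tissue.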

For experiment [6] the target is unchanged. As to the kind of experiment: In vivo binding of [3H]flunitrazepam to GABA-A benzodiazepine receptor of mouse hippocampus after maximal Diazepam (10 mg/kg, 40 min). Type of experiment: organism-based. In a few lines: as §3
The target is the same in experiment [7]. As to the kind of experiment: In vivo displacement of [3H]flunitrazepam to GABA-A benzodiazepine receptor of mouse hippocampus at 10 mg/kg, 10 min. In kind it is organism-based. On the set-up: dose 10 mg/kg. The procedure, abridged: as §1
Experiment [8] shares this target. As to the kind of experiment: In vivo total binding of [3H]flunitrazepam (200uCi/kg, 20 min) to GABA-A benzodiazepine receptor of mouse cortex. Type of experiment: organism-based. The procedure, abridged: as §2
Experiment [9] shares this target. As to the kind of experiment: In vivo displacement of [3H]flunitrazepam to GABA-A benzodiazepine receptor of mouse cortex at 10 mg/kg, 10 min. Further details: dose 10 mg/kg. In kind it is organism-based. In a few lines:
as §1

For experiment [10] the target is unchanged. As to the kind of experiment: In vivo binding of [3H]flunitrazepam to GABA-A benzodiazepine receptor of mouse cortex after maximal Diazepam (10 mg/kg, 40 min). In kind it is organism-based. In a few lines:
as §3

The target is the same in experiment [11]. As to the kind of experiment: In vivo total binding of [3H]flunitrazepam (200uCi/kg, 20 min) to GABA-A benzodiazepine receptor of mouse cerebellum. Type of experiment: organism-based. The procedure, abridged: as §2

Regarding `CN1C(=O)CN=C(c2ccccc2F)c2cc([N+](=O)[O-])ccc21` [FLUNITRAZEPAM], the IC50 in experiment [1] amounted to 3 nM; in experiment [2] it was 8 nM.

Turning to `O=C1Nc2ccccc2C(=O)N2Cc3[nH]c4ccccc4c3CC12` (stereo unspecified), the IC50 in [1] and in experiment [2] was greater than 100000 nM in each case.

Turning to `O=C1Nc2ccccc2CN2Cc3[nH]c4ccccc4c3CC12` (stereo unspecified), the half-inhibitory concentration (IC50) in experiment [1] and in [2] was greater than 100000 nM in each case.

`O=C1Nc2ccccc2Cn2cc3nc4ccccc4c-3cc21`: the IC50 stood at 6000 nM in experiment [1] and 2000 nM in experiment [2].

Regarding `CCOC(=O)C1=CC2c3ccccc3NC2C=N1` (stereo unspecified), the values for the concentration for half-maximal inhibition (IC50) in experiment [1] and in [2] were 2.5 nM and 6 nM, respectively.

Take `O=c1[nH]c2ccccc2c(=O)n2cc3nc4ccccc4c-3cc12`: the Total binding in [3] came out at 78.8 pCi mg-1; in experiment [4] it was 95.5 pCi mg-1; in [7], 96.8 pCi mg-1; in experiment [8], 85 pCi mg-1; in experiment [9], 88 pCi mg-1; in [11], 71.2 pCi mg-1. In addition, the half-maximal inhibitory concentration (IC50) in experiment [1] was 23 nM; in experiment [2], 47 nM. Moreover, the figures for the Binding in [5], in [6] and in [10] were 24.1 pCi mg-1, 25.6 pCi mg-1 and 26.7 pCi mg-1, respectively.
